Measurements from ChEMBL document CHEMBL5034051, “Proteome-wide Identification of Off-Targets of a Potent EGFRL858R/T790M Mutant Inhibitor” (ACS Med Chem Lett, 2022).
Calls of active or inactive are those of the source. The calls are words filed in the database; no cut-off is given here.

Tests used:
NCI-H1975 [1] = assay: Antiproliferative activity against human NCI-H1975 cells harboring EGFR T790M mutant assessed as reduction in cell viability measured after 72 hrs by CCK8 assay; format: functional, cell-based; conditions: NCI-H1975, 72 h
How it was run: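 H1975 NSCLC cells, which carry EGFR T790M, were used in a cell-based CCK8 antiproliferation assay. IC50 values were reported.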

[2] = biological target: Epidermal growth factor receptor (Homo sapiens, UniProt P00533, T790M); assay: Inhibition of EGFR T790M mutant (unknown origin) using Poly (Glu, Tyr)4:1 as substrate by spectrophotometry
Sequence of Epidermal growth factor receptor (P00533 25-1210 T790M limits assumed): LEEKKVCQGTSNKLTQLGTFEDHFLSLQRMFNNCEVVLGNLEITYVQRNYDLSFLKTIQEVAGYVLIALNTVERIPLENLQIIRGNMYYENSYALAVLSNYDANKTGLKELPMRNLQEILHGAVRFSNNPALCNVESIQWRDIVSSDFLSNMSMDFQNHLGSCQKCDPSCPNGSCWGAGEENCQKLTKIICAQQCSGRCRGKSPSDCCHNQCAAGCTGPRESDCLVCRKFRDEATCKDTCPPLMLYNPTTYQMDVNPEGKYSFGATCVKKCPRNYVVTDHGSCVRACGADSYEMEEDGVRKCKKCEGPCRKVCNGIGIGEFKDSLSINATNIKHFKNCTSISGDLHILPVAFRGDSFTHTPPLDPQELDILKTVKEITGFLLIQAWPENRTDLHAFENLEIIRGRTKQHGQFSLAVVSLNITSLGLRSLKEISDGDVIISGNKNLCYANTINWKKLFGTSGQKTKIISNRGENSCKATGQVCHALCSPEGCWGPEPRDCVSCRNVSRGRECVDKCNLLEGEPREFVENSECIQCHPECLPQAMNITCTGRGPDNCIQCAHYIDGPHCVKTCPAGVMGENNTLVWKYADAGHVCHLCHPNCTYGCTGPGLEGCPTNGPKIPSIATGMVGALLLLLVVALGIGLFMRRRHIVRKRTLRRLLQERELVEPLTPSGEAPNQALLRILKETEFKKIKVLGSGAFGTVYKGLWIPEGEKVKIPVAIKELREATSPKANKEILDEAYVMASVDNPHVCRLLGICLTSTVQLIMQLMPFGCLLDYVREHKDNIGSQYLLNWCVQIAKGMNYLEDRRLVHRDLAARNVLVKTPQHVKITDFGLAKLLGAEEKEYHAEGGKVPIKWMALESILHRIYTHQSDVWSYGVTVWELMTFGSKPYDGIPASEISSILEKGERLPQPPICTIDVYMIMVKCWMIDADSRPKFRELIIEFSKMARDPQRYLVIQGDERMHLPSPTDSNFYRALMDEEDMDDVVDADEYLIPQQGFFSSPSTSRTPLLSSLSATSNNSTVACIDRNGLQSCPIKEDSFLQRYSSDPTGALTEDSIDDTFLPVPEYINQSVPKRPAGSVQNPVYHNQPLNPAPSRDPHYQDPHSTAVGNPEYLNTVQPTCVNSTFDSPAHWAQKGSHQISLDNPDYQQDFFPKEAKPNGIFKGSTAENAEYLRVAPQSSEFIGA

[3] = Drug uptake in cytosol of human NCI-H1975 cells assessed as fluorescence signal at 5 uM incubated for 1 hrs by fluorescence microscopy; format: ADME, subcellular
How it was run: (§1)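 Live H1975 cells were incubated for 1 h with the 5 μM alkyne probe, with or without parent inhibitor, against DMSO controls. Cells were then fixed, permeabilized, clicked with TAMRA-azide and imaged by fluorescence microscopy, with excitation at 550 nm for the probe channel.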

[4] = Drug uptake in nucleus of human NCI-H1975 cells assessed as fluorescence signal at 5 uM incubated for 1 hrs by fluorescence microscopy; format: ADME, cell-based; conditions: nci-h1975, 1 h; how it was run: as §1
[5] = biological target: Epidermal growth factor receptor (Homo sapiens) (UniProt P00533); assay: Inhibition of EGFR in human NCI-H1975 cells by pull down/Western blot analysis; format: cell-based
Sequence of Epidermal growth factor receptor (Homo sapiens) (P00533 whole entry): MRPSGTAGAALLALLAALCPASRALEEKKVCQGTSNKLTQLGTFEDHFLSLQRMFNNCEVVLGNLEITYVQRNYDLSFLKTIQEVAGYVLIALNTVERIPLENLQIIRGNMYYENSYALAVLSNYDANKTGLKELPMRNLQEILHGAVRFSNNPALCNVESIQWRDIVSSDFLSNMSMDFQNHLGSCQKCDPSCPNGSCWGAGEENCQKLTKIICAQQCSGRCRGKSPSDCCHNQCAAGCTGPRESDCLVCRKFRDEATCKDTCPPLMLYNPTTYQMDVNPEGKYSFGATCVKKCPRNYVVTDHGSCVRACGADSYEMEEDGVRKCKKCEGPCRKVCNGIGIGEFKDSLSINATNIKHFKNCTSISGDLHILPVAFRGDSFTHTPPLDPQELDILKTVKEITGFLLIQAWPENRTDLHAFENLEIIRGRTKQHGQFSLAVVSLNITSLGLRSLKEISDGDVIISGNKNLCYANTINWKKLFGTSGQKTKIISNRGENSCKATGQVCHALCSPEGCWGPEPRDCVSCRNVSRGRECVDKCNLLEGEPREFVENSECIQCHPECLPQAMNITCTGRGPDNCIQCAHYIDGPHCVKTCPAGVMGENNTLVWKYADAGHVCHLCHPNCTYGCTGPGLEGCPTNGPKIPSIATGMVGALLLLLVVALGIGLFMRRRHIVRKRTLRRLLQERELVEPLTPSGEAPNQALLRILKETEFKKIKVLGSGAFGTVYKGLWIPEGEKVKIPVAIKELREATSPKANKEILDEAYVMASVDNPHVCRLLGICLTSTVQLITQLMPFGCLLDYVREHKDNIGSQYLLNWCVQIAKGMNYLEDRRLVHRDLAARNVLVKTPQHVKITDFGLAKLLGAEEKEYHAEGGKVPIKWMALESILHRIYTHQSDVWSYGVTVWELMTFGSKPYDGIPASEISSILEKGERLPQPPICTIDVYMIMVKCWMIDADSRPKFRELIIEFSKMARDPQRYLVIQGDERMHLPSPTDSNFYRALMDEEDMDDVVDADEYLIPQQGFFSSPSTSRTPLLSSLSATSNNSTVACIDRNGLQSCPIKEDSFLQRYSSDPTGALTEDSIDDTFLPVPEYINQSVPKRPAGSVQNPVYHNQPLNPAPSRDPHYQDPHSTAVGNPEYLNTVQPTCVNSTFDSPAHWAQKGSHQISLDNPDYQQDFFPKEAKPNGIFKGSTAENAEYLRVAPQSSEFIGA
How it was run: (§2)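 H1975 cells were treated with the probe, and the lysate was clicked to a biotin tag and enriched on streptavidin beads. The pulled-down proteins were then detected by Western blot with antibodies to EGFR and NT5DC1.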

[6] = biological target: T1, 5'-nucleotidase domain-containing protein 1 (Homo sapiens) (UniProt Q5TFE4); assay: Inhibition of NT5DC1 in human NCI-H1975 cells by pull down/Western blot analysis; format: cell-based; how it was run: as §2
T1 sequence (whole entry): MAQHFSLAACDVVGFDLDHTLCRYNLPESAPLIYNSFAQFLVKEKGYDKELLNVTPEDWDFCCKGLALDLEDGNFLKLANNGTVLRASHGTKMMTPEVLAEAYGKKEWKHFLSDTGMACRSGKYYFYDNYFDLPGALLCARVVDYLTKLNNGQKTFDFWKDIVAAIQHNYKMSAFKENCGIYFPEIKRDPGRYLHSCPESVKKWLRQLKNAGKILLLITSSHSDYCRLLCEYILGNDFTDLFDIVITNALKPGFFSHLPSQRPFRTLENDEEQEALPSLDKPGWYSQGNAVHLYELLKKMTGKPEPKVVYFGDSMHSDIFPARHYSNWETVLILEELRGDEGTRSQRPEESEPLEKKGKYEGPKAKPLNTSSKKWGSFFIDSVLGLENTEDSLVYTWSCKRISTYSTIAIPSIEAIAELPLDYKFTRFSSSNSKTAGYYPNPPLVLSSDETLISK

[7] = biological target: T1, 5'-nucleotidase domain-containing protein 1 (Homo sapiens); assay: Thermal stabilization of NT5DC1 in human NCI-H1975 cells assessed as positive shift in melting temperature by CETSA; format: cell-based
How it was run: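 Binding was tested by cellular thermal shift assay in H1975 cells exposed to the compounds. NT5DC1 stabilization was read as a shift in melting temperature.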

NCI-H1975 [8] = assay: Antiproliferative activity against NT5DC1 knockdown human NCI-H1975 cells assessed as reduction in cell viability incubated for 48 hrs by CCK8 assay; format: functional, cell-based
How it was run: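 NT5DC1 was knocked down in H1975 cells with siRNA, with scrambled siRNA as the negative control. Knockdown was checked by Western blot. Cells with or without knockdown were exposed to a range of compound concentrations, and viability was read out against DMSO-treated controls.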

[9] = biological target: T1, 5'-nucleotidase domain-containing protein 1 (Homo sapiens); assay: Binding affinity to NT5DC1 in human NCI-H1299 cells at 1 uM by Western blot analysis; format: cell-based
How it was run: (§3)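 Live cancer cells were labelled in situ with the 1 μM alkyne probe, clicked to TAMRA-azide and resolved by SDS-PAGE with fluorescence scanning. NT5DC1 expression in each line was measured separately by Western blot.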

[10] = biological target: T1, 5'-nucleotidase domain-containing protein 1 (Homo sapiens); assay: Binding affinity to NT5DC1 in human HeLa cells at 1 uM by Western blot analysis; format: cell-based; how it was run: as §3
[11] = biological target: T1, 5'-nucleotidase domain-containing protein 1 (Homo sapiens); assay: Binding affinity to NT5DC1 in human Huh-7 cells at 1 uM by Western blot analysis; format: cell-based; how it was run: as §3
[12] = biological target: T1, 5'-nucleotidase domain-containing protein 1 (Homo sapiens); assay: Binding affinity to NT5DC1 in human MCF7 cells at 1 uM by Western blot analysis; format: cell-based; how it was run: as §3
[13] = biological target: T1, 5'-nucleotidase domain-containing protein 1 (Homo sapiens); assay: Binding affinity to NT5DC1 in human MV4-11 cells at 1 uM by Western blot analysis; format: cell-based; how it was run: as §3
[14] = biological target: Epidermal growth factor receptor (Homo sapiens) (UniProt P00533); assay: Binding affinity to EGFR in human NCI-H1975 cells at 5 uM by pull down/LC-MS/MS analysis; format: cell-based
How it was run: (§4)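 Live H1975 cells were incubated for 1 h with the 5 μM alkyne probe, with or without 5× parent inhibitor as competitor. Cells were lysed and clicked by CuAAC to a biotin-TAMRA-azide tag. Proteins were enriched on streptavidin beads, checked by in-gel fluorescence, trypsin-digested and run on LC-MS/MS with label-free quantification. Hits were kept if log2 enrichment (probe/DMSO) was >3, −log10 p was >2 and probe LFQ intensity was >1 × 10^7.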

[15] = biological target: Trifunctional enzyme subunit alpha, mitochondrial (Homo sapiens) (UniProt P40939); assay: Binding affinity to HADHA in human NCI-H1975 cells at 5 uM by pull down/LC-MS/MS analysis; format: cell-based; how it was run: as §4
Sequence of Trifunctional enzyme subunit alpha, mitochondrial (Homo sapiens) (P40939 whole entry): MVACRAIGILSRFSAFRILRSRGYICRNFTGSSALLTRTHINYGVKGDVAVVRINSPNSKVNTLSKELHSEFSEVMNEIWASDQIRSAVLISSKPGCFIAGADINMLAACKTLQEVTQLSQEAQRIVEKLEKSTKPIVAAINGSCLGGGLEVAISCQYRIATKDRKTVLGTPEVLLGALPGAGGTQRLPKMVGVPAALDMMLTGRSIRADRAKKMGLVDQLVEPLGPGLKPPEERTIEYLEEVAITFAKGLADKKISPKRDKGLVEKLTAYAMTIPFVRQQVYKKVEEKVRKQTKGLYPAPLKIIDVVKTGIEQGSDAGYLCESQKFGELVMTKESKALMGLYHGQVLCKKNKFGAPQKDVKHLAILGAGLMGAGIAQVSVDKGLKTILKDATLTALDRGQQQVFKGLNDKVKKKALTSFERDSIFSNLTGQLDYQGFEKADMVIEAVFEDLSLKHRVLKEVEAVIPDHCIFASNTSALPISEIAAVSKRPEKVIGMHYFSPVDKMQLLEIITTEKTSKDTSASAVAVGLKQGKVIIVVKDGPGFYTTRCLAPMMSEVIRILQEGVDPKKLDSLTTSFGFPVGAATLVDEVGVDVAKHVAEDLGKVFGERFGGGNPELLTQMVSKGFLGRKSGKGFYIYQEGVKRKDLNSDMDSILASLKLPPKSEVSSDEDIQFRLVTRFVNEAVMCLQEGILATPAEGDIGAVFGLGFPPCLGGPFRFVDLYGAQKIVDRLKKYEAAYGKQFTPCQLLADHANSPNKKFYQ

[16] = biological target: DNA replication licensing factor MCM2 (Homo sapiens) (UniProt P49736); assay: Binding affinity to MCM2 in human NCI-H1975 cells at 5 uM by pull down/LC-MS/MS analysis; format: cell-based; how it was run: as §4
Sequence of DNA replication licensing factor MCM2 (Homo sapiens) (P49736 whole entry): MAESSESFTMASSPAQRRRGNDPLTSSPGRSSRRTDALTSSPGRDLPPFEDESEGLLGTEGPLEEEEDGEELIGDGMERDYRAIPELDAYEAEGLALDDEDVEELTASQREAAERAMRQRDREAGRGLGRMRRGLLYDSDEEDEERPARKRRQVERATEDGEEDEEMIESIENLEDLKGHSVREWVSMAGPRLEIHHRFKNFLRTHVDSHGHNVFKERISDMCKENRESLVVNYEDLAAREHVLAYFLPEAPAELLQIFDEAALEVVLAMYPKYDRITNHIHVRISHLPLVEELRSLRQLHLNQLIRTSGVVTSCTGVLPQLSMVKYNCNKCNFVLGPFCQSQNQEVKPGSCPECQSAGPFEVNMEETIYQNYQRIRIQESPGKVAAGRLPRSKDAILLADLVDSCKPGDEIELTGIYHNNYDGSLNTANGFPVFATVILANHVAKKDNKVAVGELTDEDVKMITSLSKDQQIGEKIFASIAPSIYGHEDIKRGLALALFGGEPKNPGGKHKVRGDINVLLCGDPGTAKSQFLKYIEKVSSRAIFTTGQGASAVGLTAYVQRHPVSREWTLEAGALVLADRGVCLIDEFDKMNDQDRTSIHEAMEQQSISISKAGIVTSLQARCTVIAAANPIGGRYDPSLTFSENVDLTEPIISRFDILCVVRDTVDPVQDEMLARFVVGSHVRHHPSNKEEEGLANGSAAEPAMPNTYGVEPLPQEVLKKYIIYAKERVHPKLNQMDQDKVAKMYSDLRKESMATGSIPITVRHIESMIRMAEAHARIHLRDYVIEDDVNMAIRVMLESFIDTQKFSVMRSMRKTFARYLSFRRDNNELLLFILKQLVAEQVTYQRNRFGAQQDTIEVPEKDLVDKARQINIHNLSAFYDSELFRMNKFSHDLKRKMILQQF

NCI-H1975 [17] = assay: Binding affinity to MAP4 in human NCI-H1975 cells at 5 uM by pull down/LC-MS/MS analysis; format: cell-based; how it was run: as §4
NCI-H1975 [18] = assay: Binding affinity to RPS19 in human NCI-H1975 cells at 5 uM by pull down/LC-MS/MS analysis; format: cell-based; how it was run: as §4
[19] = biological target: T1, 5'-nucleotidase domain-containing protein 1 (Homo sapiens); assay: Binding affinity to NT5DC1 in human NCI-H1975 cells at 5 uM by pull down/LC-MS/MS analysis; format: cell-based; how it was run: as §4
[20] = biological target: Mitochondrial antiviral-signaling protein (Homo sapiens) (UniProt Q7Z434); assay: Binding affinity to MAVS in human NCI-H1975 cells at 5 uM by pull down/LC-MS/MS analysis; format: cell-based; how it was run: as §4
Sequence of Mitochondrial antiviral-signaling protein (Homo sapiens) (Q7Z434 whole entry, the tested form may be a part): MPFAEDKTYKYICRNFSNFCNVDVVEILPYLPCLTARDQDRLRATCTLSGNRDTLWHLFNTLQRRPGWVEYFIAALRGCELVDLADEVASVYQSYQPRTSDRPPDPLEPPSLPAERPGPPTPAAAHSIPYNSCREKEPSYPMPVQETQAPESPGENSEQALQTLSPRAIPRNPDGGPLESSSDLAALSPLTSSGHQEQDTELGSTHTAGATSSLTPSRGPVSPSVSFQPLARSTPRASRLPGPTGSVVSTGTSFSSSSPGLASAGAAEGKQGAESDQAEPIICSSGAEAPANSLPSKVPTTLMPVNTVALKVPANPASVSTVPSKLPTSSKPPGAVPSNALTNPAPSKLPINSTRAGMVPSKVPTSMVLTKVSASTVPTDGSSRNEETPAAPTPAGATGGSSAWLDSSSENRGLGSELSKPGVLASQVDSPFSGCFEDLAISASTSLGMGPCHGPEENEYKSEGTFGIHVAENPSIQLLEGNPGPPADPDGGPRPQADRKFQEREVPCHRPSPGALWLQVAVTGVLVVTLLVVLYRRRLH

[21] = biological target: T1, 5'-nucleotidase domain-containing protein 1 (Homo sapiens); assay: Binding affinity to NT5DC1 in human MDA-MB-453 cells at 1 uM by Western blot analysis

C#CCN1CCN(c2ccc(Nc3ncc4c(C)cc(=O)n(-c5cccc(NC(=O)C=C)c5)c4n3)c(OC)c2)CC1
IC50 [2]: 8.04 nM | IC50 (NCI-H1975 [1]): 820 nM | Drug uptake [3]: Active | Drug uptake [4]: Not Active | inhibition [5]: Active | inhibition [6]: Active | Activity [7]: Active | Activity (NCI-H1975 [8]): Active | Activity [9]: Active | Activity [10]: Active | Activity [11]: Active | Activity [12]: Active | Activity [13]: Active | Activity [14]: Active | Activity [15]: Active | Activity [16]: Active | Activity (NCI-H1975 [17]): Active | Activity (NCI-H1975 [18]): Active | Activity [19]: Active | Activity [20]: Active | Activity [21]: Active

CN(C)C/C=C/C(=O)Nc1cc2c(Nc3ccc(F)c(Cl)c3)ncnc2cc1O[C@H]1CCOC1 [AFATINIB]
IC50 (NCI-H1975 [1]): 370 nM

C=CC(=O)Nc1cccc(-n2c(=O)cc(C)c3cnc(Nc4ccc(N5CCN(C)CC5)cc4OC)nc32)c1
IC50 [2]: 5.27 nM | IC50 (NCI-H1975 [1]): 130 nM | Activity [7]: Active | Activity (NCI-H1975 [8]): Active
